Publication PMC11843914 (RSC Advances, 2025)

Columns and labels:
Format in all cases: cell-based
[1] = system: HCT-116 (colon cancer); assay: MTT cell viability assay, HCT-116; settings: Homo sapiens; for IC50: HCT-116, 48 h, read-out: IC50 values, HCT-116; for cytotoxicity at 100 µM: HCT-116, read-out: Cytotoxicity %, HCT-116
Summary of the method: (§1)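 MTT viability assay on human cell lines: MCF-7, HCT-116, PC3 and normal BJ-1. Test compounds were first screened at 100 μM. IC50 values came from a concentration series of 100 μM down to 12.5 μM.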

[2] = system: PC3 (prostate cancer); assay: MTT cell viability assay, PC3; settings: Homo sapiens; for IC50: 48 h, read-out: IC50 values, PC3; for cytotoxicity at 100 µM: read-out: Cytotoxicity %, PC3
Summary of the method: as §1

[3] = system: MCF-7 (breast cancer); assay: MTT cell viability assay, MCF-7; settings: Homo sapiens; for IC50: MCF7, 48 h, read-out: IC50 values, MCF-7; for cytotoxicity at 100 µM: MCF7, read-out: Cytotoxicity %, MCF-7
Summary of the method: as §1

SMILES | IC50 [1] | cytotoxicity at 100 µM [1] | IC50 [2] | IC50 [3] | cytotoxicity at 100 µM [3] | cytotoxicity at 100 µM [2]
O=C(NN=Cc1ccc(O)cc1)c1nc2ccccc2s1 [6a, N′-(4-Hydroxybenzylidene)benzo[d]thiazole-2-carbohydrazide] | 102 ± 2.1 µM | – | – | – | – | –
COc1ccc(C=NNC(=O)c2nc3ccccc3s2)cc1OS(C)(=O)=O [6f, 5-((2-(Benzo[d]thiazole-2-carbonyl)hydrazono)methyl)-2-methoxyphenyl methanesulfonate] | – | 62.8% | – | – | – | –
O=c1[nH]cc(F)c(=O)[nH]1 [5-FU, 5-fluorouracil, reference compound] | 29.2 ± 1.7 µM | – | > 200 µM | 78.4 ± 4.2 µM | – | –
COc1ccc(C=NNC(=O)c2nc3ccccc3s2)cc1O [6c, N'-(3-Hydroxy-4-methoxybenzylidene)benzo[d]thiazole-2-carbohydrazide] | – | – | – | 80.9 ± 3.7 µM | 58.1% | –
CCS(=O)(=O)Oc1ccc(C=NNC(=O)c2nc3ccccc3s2)cc1OC [6h, 4-((2-(Benzo[d]thiazole-2-carbonyl)hydrazono)methyl)-2-methoxyphenyl ethanesulfonate] | – | 55.2% | – | – | – | 63.4%
CCS(=O)(=O)Oc1ccc(C=NNC(=O)c2nc3ccccc3s2)cc1 [6g, 4-((2-(Benzo[d]thiazole-2-carbonyl)hydrazono)methyl)phenyl ethanesulfonate] | – | 68.6% | – | – | 62.3% | 74.8%
CCCS(=O)(=O)Oc1ccc(C=NNC(=O)c2nc3ccccc3s2)cc1 [6j, 4-((2-(Benzo[d]thiazole-2-carbonyl)hydrazono)methyl)phenyl propane-1-sulfonate] | – | 68.5% | – | – | – | 62.3%
CS(=O)(=O)Oc1ccc(C=NNC(=O)c2nc3ccccc3s2)cc1 [6d, 4-((2-(Benzo[d]thiazole-2-carbonyl)hydrazono)methyl)phenyl methanesulfonate] | – | 66.7% | – | – | 62.5% | 66.5%
COc1cc(C=NNC(=O)c2nc3ccccc3s2)ccc1OS(C)(=O)=O [6e, 4-((2-(Benzo[d]thiazole-2-carbonyl)hydrazono)methyl)-2-methoxyphenyl methanesulfonate] | 81.4 ± 1.9 µM | 61.1% | 90.6 ± 2.7 µM | – | – | 60.8%
CCCS(=O)(=O)Oc1ccc(C=NNC(=O)c2nc3ccccc3s2)cc1OC [6k, 4-((2-(Benzo[d]thiazole-2-carbonyl)hydrazono)methyl)-2-methoxyphenyl propane-1-sulfonate] | – | 77.2% | – | – | 59.6% | 64.6%
